According to the M2OR odorant receptor database:

Experiments:
Settings in all cases: stereoisomer not certain
OR1L1 = test system: OR1L1
In short: (§1)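 Each receptor–molecule pair is labelled responsive or non-responsive (inactive) according to whether the original authors judged the measured signal statistically different from baseline. The data were taken from the main text and supplementary material of published papers and checked for typos and inconsistencies. Assay methods differed by source, with transient luciferase assays in mammalian cell lines being common.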

OR1L3 (Homo sapiens) = target: T1, OR1L3 (Homo sapiens) (UniProt Q8NH93)
T1 sequence (whole entry): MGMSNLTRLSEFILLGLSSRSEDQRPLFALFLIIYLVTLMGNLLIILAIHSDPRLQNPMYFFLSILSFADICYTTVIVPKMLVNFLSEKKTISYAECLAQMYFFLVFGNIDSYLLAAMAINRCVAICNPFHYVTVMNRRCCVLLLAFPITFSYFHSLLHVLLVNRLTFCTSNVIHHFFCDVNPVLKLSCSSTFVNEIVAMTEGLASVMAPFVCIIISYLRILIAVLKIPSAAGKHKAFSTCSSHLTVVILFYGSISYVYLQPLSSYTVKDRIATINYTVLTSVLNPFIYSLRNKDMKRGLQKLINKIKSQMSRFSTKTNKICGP
In short: as §1

OR1L4 (Homo sapiens) = OR1L4 (Homo sapiens) (UniProt Q8NGR5)
In short: as §1

OR1L4 = test system: OR1L4
In short: as §1

OR1L6 = test system: OR1L6
In short: as §1

OR1L8 (Homo sapiens) = OR1L8 (Homo sapiens) (UniProt Q8NGR8)
In short: as §1

OR1L8 T27P R211P = test system: OR1L8 T27P R211P
In short: as §1

OR1M1 (Homo sapiens) = OR1M1 (Homo sapiens) (UniProt Q8NGA1)
In short: as §1

OR1N1 (Homo sapiens) = target: T2, OR1N1 (Homo sapiens) (UniProt Q8NGS0)
T2 sequence (whole entry): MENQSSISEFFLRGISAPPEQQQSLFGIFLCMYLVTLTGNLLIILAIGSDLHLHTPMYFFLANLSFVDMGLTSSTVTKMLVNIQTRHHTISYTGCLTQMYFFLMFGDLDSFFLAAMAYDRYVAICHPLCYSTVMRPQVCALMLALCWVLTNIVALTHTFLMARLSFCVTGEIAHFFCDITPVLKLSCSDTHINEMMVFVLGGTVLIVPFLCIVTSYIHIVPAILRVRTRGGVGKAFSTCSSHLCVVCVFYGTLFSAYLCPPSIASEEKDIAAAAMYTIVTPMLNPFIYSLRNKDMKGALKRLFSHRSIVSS
In short: as §1

OR1N2 W37R = test system: OR1N2 W37R
In short: as §1

OR1N2 = test system: OR1N2
In short: as §1

OR1Q1 (Homo sapiens) = OR1Q1 (Homo sapiens) (UniProt Q15612)
In short: as §1

OR1Q1 = test system: OR1Q1
In short: as §1

OR1S1 (Homo sapiens) = OR1S1 (Homo sapiens) (UniProt Q8NH92)
In short: as §1

OR1S2 (Homo sapiens) = OR1S2 (Homo sapiens) (UniProt Q8NGQ3)
In short: as §1

OR1S2 E17G = test system: OR1S2 E17G
In short: as §1

OR1S2 V225T G240R = test system: OR1S2 V225T G240R
In short: as §1

OR1L1 (Homo sapiens) = OR1L1 (Homo sapiens) (UniProt Q8NH94)
In short: as §1

OR1L6 (Homo sapiens) = OR1L6 (Homo sapiens) (UniProt Q8NGR2)
In short: as §1

OR1P1 (Homo sapiens) = OR1P1 (Homo sapiens) (UniProt Q8NH06)
In short: as §1

Measured: odorant receptor agonist call;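 also: active if original authors judged signal statistically different from baseline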

Chain of OR1Q1 (Homo sapiens) (Q15612 whole entry): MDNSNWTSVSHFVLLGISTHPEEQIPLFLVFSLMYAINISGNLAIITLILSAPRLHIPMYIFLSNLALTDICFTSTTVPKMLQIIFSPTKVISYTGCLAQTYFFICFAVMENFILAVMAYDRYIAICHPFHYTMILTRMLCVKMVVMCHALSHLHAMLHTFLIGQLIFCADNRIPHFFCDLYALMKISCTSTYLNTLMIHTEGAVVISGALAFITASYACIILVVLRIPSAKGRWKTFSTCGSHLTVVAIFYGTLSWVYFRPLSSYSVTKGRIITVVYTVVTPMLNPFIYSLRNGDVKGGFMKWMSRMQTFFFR
Chain of OR1M1 (Homo sapiens) (Q8NGA1 whole entry): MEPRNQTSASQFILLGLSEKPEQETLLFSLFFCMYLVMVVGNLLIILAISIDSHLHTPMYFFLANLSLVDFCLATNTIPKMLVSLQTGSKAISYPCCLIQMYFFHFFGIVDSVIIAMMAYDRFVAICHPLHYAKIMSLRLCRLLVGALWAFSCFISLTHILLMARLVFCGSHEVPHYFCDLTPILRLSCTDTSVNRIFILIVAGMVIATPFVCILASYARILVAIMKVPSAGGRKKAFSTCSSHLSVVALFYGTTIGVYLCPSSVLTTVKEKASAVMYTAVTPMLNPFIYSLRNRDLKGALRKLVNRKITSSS
Chain of OR1S1 (Homo sapiens) (Q8NH92 whole entry): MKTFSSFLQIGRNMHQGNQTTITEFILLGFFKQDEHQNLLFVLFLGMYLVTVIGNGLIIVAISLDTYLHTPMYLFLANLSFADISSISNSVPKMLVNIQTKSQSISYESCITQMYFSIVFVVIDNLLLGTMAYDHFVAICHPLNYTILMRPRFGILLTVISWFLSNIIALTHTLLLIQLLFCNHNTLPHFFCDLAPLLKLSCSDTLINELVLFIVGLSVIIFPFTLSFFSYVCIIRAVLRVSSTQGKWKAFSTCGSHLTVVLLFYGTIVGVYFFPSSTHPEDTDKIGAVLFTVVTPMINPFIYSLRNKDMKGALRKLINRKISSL
Chain of OR1L4 (Homo sapiens) (Q8NGR5 whole entry): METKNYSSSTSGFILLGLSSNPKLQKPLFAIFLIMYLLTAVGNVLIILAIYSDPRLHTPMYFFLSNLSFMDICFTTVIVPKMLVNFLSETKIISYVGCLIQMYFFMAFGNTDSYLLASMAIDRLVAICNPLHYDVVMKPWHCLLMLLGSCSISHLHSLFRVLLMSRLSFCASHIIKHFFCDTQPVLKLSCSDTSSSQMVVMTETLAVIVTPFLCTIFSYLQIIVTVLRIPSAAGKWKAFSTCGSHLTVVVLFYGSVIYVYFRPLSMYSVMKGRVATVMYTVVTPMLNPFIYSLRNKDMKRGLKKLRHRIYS
Chain of OR1N2 (as listed by the source): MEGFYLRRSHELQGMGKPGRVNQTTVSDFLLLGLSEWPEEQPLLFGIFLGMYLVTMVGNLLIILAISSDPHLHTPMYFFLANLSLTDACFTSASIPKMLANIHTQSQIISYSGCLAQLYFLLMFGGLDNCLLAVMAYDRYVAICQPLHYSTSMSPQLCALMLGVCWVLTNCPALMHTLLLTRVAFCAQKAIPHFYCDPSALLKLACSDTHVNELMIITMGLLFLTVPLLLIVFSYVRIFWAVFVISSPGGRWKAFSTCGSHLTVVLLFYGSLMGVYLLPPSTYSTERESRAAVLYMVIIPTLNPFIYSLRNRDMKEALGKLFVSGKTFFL
Chain of OR1L8 (Homo sapiens) (Q8NGR8 whole entry): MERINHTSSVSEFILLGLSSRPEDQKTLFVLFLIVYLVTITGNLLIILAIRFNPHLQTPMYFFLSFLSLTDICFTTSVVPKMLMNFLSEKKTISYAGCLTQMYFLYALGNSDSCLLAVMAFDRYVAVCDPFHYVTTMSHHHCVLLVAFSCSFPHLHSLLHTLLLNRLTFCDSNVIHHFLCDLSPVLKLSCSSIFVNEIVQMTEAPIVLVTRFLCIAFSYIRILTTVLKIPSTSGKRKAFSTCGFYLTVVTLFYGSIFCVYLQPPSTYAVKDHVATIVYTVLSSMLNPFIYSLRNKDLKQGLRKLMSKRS
Chain of OR1S2 (Homo sapiens) (Q8NGQ3 whole entry): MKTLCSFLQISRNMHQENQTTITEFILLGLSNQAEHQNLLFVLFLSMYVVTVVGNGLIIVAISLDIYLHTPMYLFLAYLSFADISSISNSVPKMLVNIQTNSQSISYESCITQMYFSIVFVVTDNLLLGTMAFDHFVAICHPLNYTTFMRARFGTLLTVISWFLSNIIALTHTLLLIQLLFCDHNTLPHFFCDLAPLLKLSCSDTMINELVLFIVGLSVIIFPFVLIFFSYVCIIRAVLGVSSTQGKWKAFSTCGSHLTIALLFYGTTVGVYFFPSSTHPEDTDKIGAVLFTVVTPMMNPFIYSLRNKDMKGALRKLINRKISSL
Chain of OR1L6 (Homo sapiens) (Q8NGR2 whole entry): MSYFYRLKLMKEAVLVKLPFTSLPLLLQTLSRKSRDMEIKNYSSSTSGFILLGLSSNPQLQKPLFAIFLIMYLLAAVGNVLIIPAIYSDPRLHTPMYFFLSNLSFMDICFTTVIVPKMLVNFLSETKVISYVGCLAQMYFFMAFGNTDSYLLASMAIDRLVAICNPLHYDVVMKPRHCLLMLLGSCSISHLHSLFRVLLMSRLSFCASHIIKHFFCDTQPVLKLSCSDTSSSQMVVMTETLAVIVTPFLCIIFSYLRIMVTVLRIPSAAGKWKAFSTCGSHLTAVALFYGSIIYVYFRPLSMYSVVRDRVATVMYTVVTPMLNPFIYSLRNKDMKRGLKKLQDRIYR
Chain of OR1L4 (as listed by the source): as the sequence (Q8NGR5 whole entry) above, with G234R counted along it
Chain of OR1P1 (Homo sapiens) (Q8NH06 whole entry K185A): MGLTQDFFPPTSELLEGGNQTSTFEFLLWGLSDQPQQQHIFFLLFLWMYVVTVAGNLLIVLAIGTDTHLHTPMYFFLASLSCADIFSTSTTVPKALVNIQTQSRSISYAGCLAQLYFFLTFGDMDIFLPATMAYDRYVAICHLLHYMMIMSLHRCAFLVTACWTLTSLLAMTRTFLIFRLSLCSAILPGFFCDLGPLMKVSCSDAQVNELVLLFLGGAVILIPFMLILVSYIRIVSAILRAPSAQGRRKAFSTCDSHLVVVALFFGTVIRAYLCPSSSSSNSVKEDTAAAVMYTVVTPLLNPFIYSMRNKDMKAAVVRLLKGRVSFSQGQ
Chain of OR1L1 (Homo sapiens) (Q8NH94 whole entry): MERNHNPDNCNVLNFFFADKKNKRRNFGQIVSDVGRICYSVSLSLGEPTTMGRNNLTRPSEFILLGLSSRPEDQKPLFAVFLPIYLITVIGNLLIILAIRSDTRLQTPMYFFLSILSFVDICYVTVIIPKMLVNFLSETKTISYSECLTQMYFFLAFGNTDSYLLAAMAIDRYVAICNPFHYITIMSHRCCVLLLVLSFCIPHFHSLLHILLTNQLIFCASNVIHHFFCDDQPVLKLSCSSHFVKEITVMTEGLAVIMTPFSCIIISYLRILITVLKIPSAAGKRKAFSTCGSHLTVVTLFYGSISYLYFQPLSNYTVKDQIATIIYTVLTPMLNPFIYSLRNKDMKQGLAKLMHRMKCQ
Chain of OR1L6 (as listed by the source): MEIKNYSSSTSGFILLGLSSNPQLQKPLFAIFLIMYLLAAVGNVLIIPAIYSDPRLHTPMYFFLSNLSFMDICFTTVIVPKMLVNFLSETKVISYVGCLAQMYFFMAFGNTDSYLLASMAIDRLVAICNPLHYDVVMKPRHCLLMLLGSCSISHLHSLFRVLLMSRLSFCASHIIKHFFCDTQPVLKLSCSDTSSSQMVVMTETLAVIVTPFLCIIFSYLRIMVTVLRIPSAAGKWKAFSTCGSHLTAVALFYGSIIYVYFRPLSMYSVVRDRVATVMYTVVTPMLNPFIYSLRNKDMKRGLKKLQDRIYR
Chain of OR1L1 (as listed by the source): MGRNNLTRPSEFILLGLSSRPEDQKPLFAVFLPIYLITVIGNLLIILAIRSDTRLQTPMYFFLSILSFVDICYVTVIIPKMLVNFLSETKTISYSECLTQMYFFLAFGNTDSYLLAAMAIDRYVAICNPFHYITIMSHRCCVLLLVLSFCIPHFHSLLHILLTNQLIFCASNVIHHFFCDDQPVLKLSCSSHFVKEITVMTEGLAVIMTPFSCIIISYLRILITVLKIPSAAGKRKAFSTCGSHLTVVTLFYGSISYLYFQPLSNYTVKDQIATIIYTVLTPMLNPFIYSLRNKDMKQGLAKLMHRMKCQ
Chain of OR1S2 E17G (as listed by the source, stated change not applied): as the sequence (Q8NGQ3 whole entry) above, with E17G counted along it
Chain of OR1Q1 (as listed by the source): as the sequence (Q15612 whole entry) above, with Q24R, I163M counted along it
Chain of OR1N2 W37R (as listed by the source, stated change not applied): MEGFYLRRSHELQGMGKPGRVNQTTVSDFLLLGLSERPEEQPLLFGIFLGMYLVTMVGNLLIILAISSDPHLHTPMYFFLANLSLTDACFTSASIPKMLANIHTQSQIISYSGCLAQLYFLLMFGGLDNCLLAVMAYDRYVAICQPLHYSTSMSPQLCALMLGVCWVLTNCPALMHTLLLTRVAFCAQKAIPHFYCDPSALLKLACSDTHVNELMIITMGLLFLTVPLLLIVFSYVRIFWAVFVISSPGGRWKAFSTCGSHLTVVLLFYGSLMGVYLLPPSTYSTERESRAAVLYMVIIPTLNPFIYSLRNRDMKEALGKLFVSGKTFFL

C=CCOC(=O)Cc1ccccc1
inactive: OR1L1 | OR1L3 (Homo sapiens) | OR1L4 (Homo sapiens) | OR1L4 | OR1L6 | OR1L8 (Homo sapiens) | OR1L8 T27P R211P | OR1M1 (Homo sapiens) | OR1N1 (Homo sapiens) | OR1N2 W37R | OR1N2 | OR1Q1 (Homo sapiens) | OR1Q1 | OR1S1 (Homo sapiens) | OR1S2 (Homo sapiens) | OR1S2 E17G | OR1S2 V225T G240R

Cc1c([N+](=O)[O-])c(C)c([N+](=O)[O-])c(C(C)(C)C)c1[N+](=O)[O-]
inactive: OR1L1 (Homo sapiens) | OR1L3 (Homo sapiens) | OR1L4 (Homo sapiens) | OR1L6 (Homo sapiens) | OR1L8 (Homo sapiens) | OR1M1 (Homo sapiens) | OR1N1 (Homo sapiens) | OR1N2 | OR1P1 (Homo sapiens) | OR1Q1 (Homo sapiens) | OR1S1 (Homo sapiens) | OR1S2 (Homo sapiens)

O=Cc1ccccc1
inactive: OR1L3 (Homo sapiens)

C=CCc1ccc(OC)cc1
inactive: OR1L3 (Homo sapiens)

O=CC=Cc1ccccc1
inactive: OR1L3 (Homo sapiens)

c1ccncc1
inactive: OR1N1 (Homo sapiens)
